From ChEMBL document CHEMBL2040794, “Synthesis and structure-activity analysis of new phosphonium salts with potent activity against African trypanosomes” (J Med Chem, 2012)
pEC50, pKi: −log10 of the molar value. The source made the active and inactive calls. The rule behind the calls is not given here.

Columns and labels:
[1] = test system: L6; test: Cytotoxicity against rat L6 cells after 72 hrs by alamar blue assay; type: cell-based; settings: Rattus norvegicus, L6, 72 h
[2] = test system: Trypanosoma brucei brucei; test: Resistance factor, ratio of EC50 for diminazene-, pentamidine-, and melaminophenyl arsenical-resistant HAPT1-deficient Trypanosoma brucei brucei B48 to EC50 for wild type Trypanosoma brucei brucei Lister 427; type: functional
Summary of the method: (§1)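 Resistance factor is the EC50 in the resistant line (TbAT1-KO or B48) divided by the EC50 in wild-type s427. […] Resistant and wild-type EC50s were compared by Student t-test.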

[3] = test system: Trypanosoma brucei brucei; test: Antitrypanosomal activity against diminazene aceturate-resistant TbAT1 gene-deficient Trypanosoma brucei brucei AT1-KO after 3 days by alamar blue assay; type: functional, organism-based; settings: Trypanosoma brucei, AT1-KO, 72 h
Summary of the method: (§2)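 Bloodstream-form T. b. brucei (wild-type s427; TbAT1-KO, made from s427 by TbAT1 deletion; B48, selected from TbAT1-KO in vitro on pentamidine, lacking functional HAPT1). Cells were exposed to compound for 48 h, then resazurin (Alamar blue) was added for a further 24 h. A single fluorescence reading gave EC50.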

[4] = test system: Trypanosoma brucei brucei; test: Antitrypanosomal activity against diminazene-, pentamidine-, and melaminophenyl arsenical-resistant HAPT1-deficient Trypanosoma brucei brucei B48 after 3 days by alamar blue assay; type: functional, organism-based; settings: Trypanosoma brucei, B48, 72 h; summary of the method: as §2
[5] = test system: Trypanosoma brucei brucei; test: Antitrypanosomal activity against wild type Trypanosoma brucei brucei Lister 427 after 3 days by alamar blue assay; type: functional, organism-based; settings: Trypanosoma brucei, Lister 427, 72 h; summary of the method: as §2
[6] = test system: Trypanosoma brucei rhodesiense; test: Antitrypanosomal activity against Trypanosoma brucei rhodesiense STIB900 infected in rat L6 cells after 72 hrs by alamar blue assay; type: functional, organism-based; settings: Trypanosoma brucei, STIB900, 72 h
[7] = Selectivity index, ratio of EC50 for rat L6 cells to EC50 for Trypanosoma brucei rhodesiense STIB900; type: toxicity, cell-based; settings: L6 cells, read-out: Ratio EC50
Summary of the method: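 Ratio of EC₅₀ in L6 cells to EC₅₀ against T. b. rhodesiense STIB900, both from Alamar blue assays.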

[8] = Inhibition of Trypanosoma brucei brucei LAPT1 assessed as [3H]-pentamidine uptake after 120 secs by scintillation counting
Summary of the method: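 LAPT1 transport: late-log trypanosomes from HMI-9/10% FBS culture washed into pH 7.3 HEPES-bicarbonate-glucose buffer; 1 μM final [³H]-pentamidine uptake over 120 s with competitor. Uptake terminated with 2 mM ice-cold pentamidine and oil centrifugation; counted by scintillation, Ki from sigmoid curves; triplicate, at least three separate occasions.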

[9] = Cytotoxicity against human HEK cells after 3 days by alamar blue assay; type: cell-based, HEK293; settings: Homo sapiens, HEK293, 72 h
Summary of the method: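 Human embryonic kidney cells tested by resazurin (Alamar blue) assay: 48 h with compound, then 24 h more after dye addition, single reading; EC₅₀ derived.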

[10] = test system: Trypanosoma brucei brucei; test: Resistance factor, ratio of EC50 for diminazene aceturate-resistant TbAT1 gene-deficient Trypanosoma brucei brucei AT1-KO to EC50 for wild type Trypanosoma brucei brucei Lister 427; type: functional; summary of the method: as §1
[11] = Selectivity index, ratio of EC50 for human HEK cells to EC50 for wild type Trypanosoma brucei brucei Lister 427; type: toxicity, cell-based, HEK293; settings: HEK cells, read-out: Ratio EC50
Summary of the method: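 Ratio of EC₅₀ in HEK cells to EC₅₀ in wild-type T. b. brucei s427, both from resazurin assays.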

[12] = Inhibition of Trypanosoma brucei brucei HAPT1 assessed as [3H]-pentamidine uptake after 60 secs by scintillation counting
Summary of the method: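 HAPT1 transport: late-log T. b. brucei grown in HMI-9 + 10% FBS, washed into HEPES/bicarbonate assay buffer with 14 mM glucose, pH 7.3. [³H]-pentamidine at 30 nM final for 60 s with inhibitor; stopped with 2 mM ice-cold unlabeled pentamidine and spin through oil. Scintillation counting, sigmoid fit for Ki; triplicates, ≥3 independent experiments.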

[13] = test system: Trypanosoma brucei brucei; test: Antitrypanosomal activity against Trypanosoma brucei brucei bloodstream forms assessed as decrease in cell count at 0.25 uM treated for 48 hrs followed by washout after 30 mins and measured after 48 hrs by hemocytometric analysis; type: functional, organism-based
Summary of the method: (§3)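 T. b. brucei bloodstream forms seeded at 10⁵ cells/mL with 0.25 μM compound; drug removed by centrifugation (1100g) after 30 min or 4 h and cells resuspended in drug-free fresh medium, or fresh medium still containing 0.25 μM compound; drug-free control run alongside. Growth followed over 48 h by microscopic hemocytometer counts in triplicate, averages reported.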

[14] = test system: Trypanosoma brucei brucei; test: Antitrypanosomal activity against Trypanosoma brucei brucei bloodstream forms assessed as decrease in cell count at 0.25 uM treated for 48 hrs followed by washout after 4 hrs measured after 44 hrs by hemocytometric analysis; type: functional, organism-based; summary of the method: as §3
[15] = test system: Trypanosoma brucei brucei; test: Antitrypanosomal activity against Trypanosoma brucei brucei bloodstream forms assessed as decrease in cell count at 0.25 uM treated for 48 hrs followed by washout after 4 hrs by hemocytometric analysis; type: functional, organism-based; summary of the method: as §3
[16] = test system: Trypanosoma brucei brucei; test: Antitrypanosomal activity against wild type Trypanosoma brucei brucei Lister 427 assessed as decrease in viability at >700 times EC50 after 8 hrs by propidium iodide staining-based fluorescence microscopic analysis; type: functional, organism-based
Summary of the method: (§4)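 Real-time propidium iodide integrity assay: 5 × 10⁵ trypanosomes per well in HMI-9 plus 10% FBS containing 9 μM PI, 37 °C, 5% CO₂. Fluorescence read on a plate fluorimeter (ex 544/em 620 nm) every 2 min for 250 cycles, more than 8 h. Strains run in parallel on one plate.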

[17] = test system: Trypanosoma brucei brucei; test: Antitrypanosomal activity against diminazene aceturate-resistant TbAT1 gene-deficient Trypanosoma brucei brucei AT1-KO assessed as decrease in viability at > 3.3 uM after 8 hrs by propidium iodide staining-based fluorescence microscopic analysis; type: functional, organism-based
Summary of the method: (§5)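 Trypanosomes at 5 × 10⁵ cells/well in HMI-9 with 10% FBS and 9 μM propidium iodide, with compound at a range of concentrations. Fluorescence (ex 544, em 620 nm) was read every 2 min for 250 cycles (>8 h) at 37 °C and 5% CO2. All three strains ran in parallel on one plate, with drug-free controls.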

[18] = test system: Trypanosoma brucei brucei; test: Antitrypanosomal activity against diminazene-, pentamidine-, and melaminophenyl arsenical-resistant HAPT1-deficient Trypanosoma brucei brucei B48 harboring HAPT mutant gene assessed as decrease in viability at > 3.3 uM after 8 hrs by propidium iodide staining-based fluorescence microscopic analysis; type: functional, organism-based; summary of the method: as §5
[19] = test system: Trypanosoma brucei brucei; test: Antitrypanosomal activity against wild type Trypanosoma brucei brucei Lister 427 assessed as decrease in viability at 70 to 120 times EC50 after 8 hrs by propidium iodide staining-based fluorescence microscopic analysis; type: functional, organism-based; summary of the method: as §4
[20] = test system: Trypanosoma brucei brucei; test: Antitrypanosomal activity against diminazene-, pentamidine-, and melaminophenyl arsenical-resistant HAPT1-deficient Trypanosoma brucei brucei B48 harboring HAPT mutant gene assessed as decrease in viability at 15 times EC50 after 8 hrs by propidium iodide staining-based fluorescence microscopic analysis; type: functional, organism-based; summary of the method: as §5
[21] = test system: Trypanosoma brucei brucei; test: Antitrypanosomal activity against diminazene aceturate-resistant TbAT1 gene-deficient Trypanosoma brucei brucei AT1-KO assessed as decrease in viability at 15 times EC50 after 8 hrs by propidium iodide staining-based fluorescence microscopic analysis; type: functional, organism-based; summary of the method: as §5
[22] = test system: Trypanosoma brucei brucei; test: Antitrypanosomal activity against wild type Trypanosoma brucei brucei Lister 427 assessed as decrease in viability at > 3.3 uM after 8 hrs by propidium iodide staining-based fluorescence microscopic analysis; type: functional, organism-based; summary of the method: as §4

## O=C(c1ccc(C[P+](c2ccccc2)(c2ccccc2)C2CCCCC2)cc1)c1ccc(C[P+](c2ccccc2)(c2ccccc2)C2CCCCC2)cc1.[Br-].[Br-]
[1]
  pEC50: 4.18
[2]
  Ratio EC50: 1.1
[3]
  pEC50: 6.39
[4]
  pEC50: 6.48
[5]
  pEC50: 6.52
[6]
  pEC50: 6.37
[7]
  selectivity ratio: 155
[8]
  pKi: 4.72
[9]
  pEC50: < 3.52
[10]
  Ratio EC50: 1.4
[11]
  selectivity ratio: > 1000

## CC(=O)N(c1ccc(C[P+](c2ccc(C)cc2)(c2ccc(C)cc2)c2ccc(C)cc2)cc1)c1ccc(C[P+](c2ccc(C)cc2)(c2ccc(C)cc2)c2ccc(C)cc2)cc1.[Br-].[Br-]
[1]
  pEC50: 4.66
[2]
  Ratio EC50: 0.9
[12]
  pKi: 5.04
[3]
  pEC50: 6.52
[4]
  pEC50: 6.54
[5]
  pEC50: 6.49
[6]
  pEC50: 6.80
[7]
  selectivity ratio: 137
[8]
  pKi: 5.44
[9]
  pEC50: < 3.52
[10]
  Ratio EC50: 0.9
[11]
  selectivity ratio: > 930

## CCCCCC[P+](CCCCCC)(CCCCCC)Cc1ccc(Cc2ccc(C[P+](CCCCCC)(CCCCCC)CCCCCC)cc2)cc1.[Br-].[Br-]
[1]
  pEC50: 6.02
[2]
  Ratio EC50: 1.2
[3]
  pEC50: 7.48
[13]
  Activity: inactive
[14]
  Activity: Active
[4]
  pEC50: 7.41
[5]
  pEC50: 7.48
[6]
  pEC50: 6.74
[7]
  selectivity ratio: 5
[15]
  Activity: Active
[8]
  pKi: 5.02
[9]
  pEC50: 4.74
[10]
  Ratio EC50: 1
[11]
  selectivity ratio: 543

## Cc1ccc(C[P+](c2ccccc2)(c2ccccc2)c2ccccc2)cc1
[16]
  Activity: Active

## C[P+](C)(C)Cc1ccc(C(=O)c2ccc(C[P+](C)(C)C)cc2)cc1
[1]
  pEC50: < 3.76
[12]
  pKi: < 3.60
[3]
  pEC50: < 4.00
[4]
  pEC50: < 4.00
[5]
  pEC50: < 4.00
[6]
  pEC50: 3.90
[8]
  pKi: < 3.60

## N=C(N)c1ccc(OCCCCCOc2ccc(C(=N)N)cc2)cc1 [PENTAMIDINE]
[2]
  Ratio EC50: 70.9
[12]
  pKi: 7.44
[3]
  pEC50: 8.05
[4]
  pEC50: 6.25
[5]
  pEC50: 8.10
[8]
  pKi: 4.25
[10]
  Ratio EC50: 1.1

## Cc1ccc([P+](Cc2ccc(Oc3ccc(C[P+](c4ccc(C)cc4)(c4ccc(C)cc4)c4ccc(C)cc4)cc3)cc2)(c2ccc(C)cc2)c2ccc(C)cc2)cc1.[Br-].[Br-]
[1]
  pEC50: 5.63
[2]
  Ratio EC50: 0.8
[3]
  pEC50: 7.60
[13]
  Activity: inactive
[14]
  Activity: Active
[4]
  pEC50: 7.68
[5]
  pEC50: 7.62
[6]
  pEC50: 6.77
[7]
  selectivity ratio: 14
[15]
  Activity: Active
[9]
  pEC50: 4.07
[10]
  Ratio EC50: 1
[11]
  selectivity ratio: 3570

## CCCCCC[P+](CCCCCC)(CCCCCC)Cc1ccc(C(=O)c2ccc(C[P+](CCCCCC)(CCCCCC)CCCCCC)cc2)cc1.[Br-].[Br-]
[1]
  pEC50: 5.95
[2]
  Ratio EC50: 0.9
[3]
  pEC50: 7.33
[4]
  pEC50: 7.46
[5]
  pEC50: 7.42
[6]
  pEC50: 6.95
[7]
  selectivity ratio: 10
[8]
  pKi: 4.60
[9]
  pEC50: 4.78
[10]
  Ratio EC50: 1.2
[11]
  selectivity ratio: 438

## O=C(c1ccc(C[P+](C2CCCCC2)(C2CCCCC2)C2CCCCC2)cc1)c1ccc(C[P+](C2CCCCC2)(C2CCCCC2)C2CCCCC2)cc1.[Br-].[Br-]
[1]
  pEC50: 4.49
[2]
  Ratio EC50: 1.8
[3]
  pEC50: 6.64
[4]
  pEC50: 6.60
[5]
  pEC50: 6.85
[6]
  pEC50: 6.71
[7]
  selectivity ratio: 166
[8]
  pKi: 4.41
[9]
  pEC50: < 3.52
[10]
  Ratio EC50: 1.6
[11]
  selectivity ratio: > 2100

## CCCCC[P+](CCCCC)(CCCCC)Cc1ccc(C(=O)c2ccc(C[P+](CCCCC)(CCCCC)CCCCC)cc2)cc1.[Br-].[Br-]
[1]
  pEC50: 5.06
[2]
  Ratio EC50: 0.9
[12]
  pKi: 5.28
[17]
  Activity: Active
[3]
  pEC50: 6.77
[18]
  Activity: Active
[19]
  Activity: Active
[4]
  pEC50: 6.74
[20]
  Activity: Active
[5]
  pEC50: 6.70
[6]
  pEC50: 6.54
[7]
  selectivity ratio: 30
[21]
  Activity: Active
[8]
  pKi: 5.66
[9]
  pEC50: 4.18
[10]
  Ratio EC50: 0.8
[11]
  selectivity ratio: 338
[22]
  Activity: Active

## Cc1ccc([P+](Cc2ccc(Cc3ccc(C[P+](c4ccccc4)(c4ccccc4)c4ccc(C)cc4)cc3)cc2)(c2ccccc2)c2ccccc2)cc1.[Br-].[Br-]
[1]
  pEC50: 5.35
[2]
  Ratio EC50: 0.7
[3]
  pEC50: 6.72
[4]
  pEC50: 6.74
[5]
  pEC50: 6.62
[6]
  pEC50: 6.70
[7]
  selectivity ratio: 22
[8]
  pKi: 4.70
[9]
  pEC50: < 3.52
[10]
  Ratio EC50: 0.8
[11]
  selectivity ratio: > 1250
